# In the library only some 1.6% were active in any assay of this set; here they are far more common.
# FLuc stim CS = FLuc activators, initial screening, artefact control for FLuc-dependent activation tests, biochemical, ATPlite luminescence; activation factor at 10 µM; ATPlite luciferase biochemical, 10 min; 0 = ATP-free wells, 1 = DMSO control; 200,000 tested, under 10 active; Luciferin 4-monooxygenase (Photinus pyralis), P08659;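 active = luciferase activation factor, scaled between plate controls, of at least 2 with compound at 10 µM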
# Target sequence (P08659 whole entry, looked up): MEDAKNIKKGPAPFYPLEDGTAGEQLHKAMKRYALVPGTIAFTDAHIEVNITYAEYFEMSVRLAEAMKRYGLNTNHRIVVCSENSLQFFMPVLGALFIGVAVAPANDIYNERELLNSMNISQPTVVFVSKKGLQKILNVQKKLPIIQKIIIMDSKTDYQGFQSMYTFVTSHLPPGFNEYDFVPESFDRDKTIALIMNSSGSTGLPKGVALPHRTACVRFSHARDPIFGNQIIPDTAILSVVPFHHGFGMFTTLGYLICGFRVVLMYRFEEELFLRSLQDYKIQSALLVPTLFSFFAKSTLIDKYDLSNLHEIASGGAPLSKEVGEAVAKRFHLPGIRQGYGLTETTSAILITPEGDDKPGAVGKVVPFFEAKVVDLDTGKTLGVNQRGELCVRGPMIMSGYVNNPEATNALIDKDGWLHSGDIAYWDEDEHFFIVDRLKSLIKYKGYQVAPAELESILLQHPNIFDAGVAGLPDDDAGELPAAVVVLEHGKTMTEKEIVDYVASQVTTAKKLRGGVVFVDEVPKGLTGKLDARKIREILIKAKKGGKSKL
#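 Material: Luciferase/luciferin reagent mix; Doses: test compounds dosed from 2 mM stocks in 100% DMSO; Schedule: 10 min incubation after luciferase reagent addition, room temperature; Measured by: luminescence from luciferase reaction; Read-out: luminescence gain marking luciferase activators.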
# PPC-1+TRAIL kill = compounds killing PPC-1 cancer cells with TRAIL present, primary screen, TRAIL potentiator project, ATPLite luminescence, uHTS; PPC-1 cells + TRAIL, ATPLite viability luminescence; cell killing (% activity), % at 4 µM or 5 µM; hit rate 0.41% among 220,000;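 active = cell killing above 50% in the first pass at 4 µM, then a duplicate retest at 5 µM averaging 50% or more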;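 note: plate controls were cells with TRAIL plus DMSO for no effect and medium-only wells lacking cells for full effect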
# FLuc inh counter = firefly luciferase enzyme inhibitors, primary screen, artefact control for luciferase-based inhibitor screens, biochemical, luminescence, ATPLite; Luciferin 4-monooxygenase (Photinus pyralis), P08659; AID 1006, 2008; hit rate 1.5% among 200,000; 10 min; inhibition, % at 10 µM;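 active = inhibition above about 50% when tested at 10 µM, limit read from the data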
# TRAIL sens C8 = viability loss with TRAIL in NB7+C8 cells, primary screen, TRAIL sensitizer project, cell-based, ATPlite luminescence; inhibition (viability loss, TRAIL sensitization), % at 10 µM; hit rate 1% among 360,000;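 active = compounds causing at least 50% loss of cell viability in the single-dose screen, relative to plate controls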
# The depositor's hits bear a star; x = no result given.
SMILES,FLuc stim CS,PPC-1+TRAIL kill,FLuc inh counter,TRAIL sens C8
Cc1ccc(NC(=O)c2ccc3nsnc3c2)c(Cl)c1,x,x,x,58*
CCOc1ccc(-c2cnc3ccccc3n2)cc1,x,19,x,66*
CC(C)Oc1cccc(-c2cc(C(=O)N3CCN(S(C)(=O)=O)CC3)c3ccccc3n2)c1,0.5,12,52*,14
O=C1NC(c2ccc3ccccc3c2)Nc2ccccc21 (configuration not stated),x,x,x,29
CCOc1ccccc1-n1nnnc1SCC(=O)NC(=O)Cc1ccccc1,x,x,x,-18
O=c1[nH]c(/C=C/c2cccc3ccccc23)nc2ccccc12,1,-4,-2,-2
COc1cccc2cc(C(=O)Nc3cccc(C)n3)c(=O)oc12,0.5,5,54*,10
COc1ccc2[nH]c(=O)c(CN(Cc3ccco3)Cc3nnnn3Cc3ccccc3)cc2c1,1,18,-2,-4
O=C(N/N=C/c1ccc(Br)o1)c1ccc2c(c1)OCCO2,0.3,23,74*,40
Cc1ccc2nc(/C=C/c3cccc(F)c3)ccc2c1,0.5,23,52*,25
Cc1nc(Nc2ccccc2)sc1-c1ccccc1,0.2,33,85*,66*
COc1cccc(NC(=O)COc2cccc(-n3cnnn3)c2)c1,0.9,-4,8,3
COc1ccc(-c2csc(NC(=O)c3ccccc3NS(=O)(=O)c3ccc(F)c(F)c3)n2)cc1,1,19,-2,41
COc1ccc(CC(=O)Nc2ccc(-c3cn4ccccc4n3)cc2)cc1,0.6,37,36,23
CCOC(=O)c1sc(=NC(=O)c2cccc(OC)c2)n(C)c1C,0.9,24,14,3
COc1c(C)cc(C(=O)C2CCCN(C(=O)c3cc(C)nc(C)n3)C2)cc1C (configuration not stated),1,x,-2,-6
CCCCNC(=O)c1cn(C)c2ccc(S(=O)(=O)N3CC(C)CC(C)C3)cc2c1=O (configuration not stated),x,x,x,56*
O=C(N/N=C\c1ccncc1)c1ccccc1O,0.3,0,69*,29
Cc1oc2c(c(=O)c1C)C(=O)CC(c1ccccc1)C2 (configuration not stated),1,-2,1,10
Cc1cc(/C=c2/sc3nc4ccccc4n3c2=O)c(C)n1-c1ccccn1,0.1,5,90*,80*
CCOC(=O)C1C(C(=O)Nc2cccc(C(F)(F)F)c2)C1C(=O)NC(C)C (configuration not stated),1,-4,-2,0
COC(=O)c1ccc2nc(NC(=O)C3CCCCC3)sc2c1,1,5,2,2
Cc1ccc(NCN2C(=O)C3C4C=CC(C4)C3C2=O)cc1 (configuration not stated),1.1,0,-7,7
O=C(/C=C/c1ccccc1)Nc1ccc2c(c1)C(=O)NC2=O,0.9,28,12,50*
CC(C)C[C@H]1CNC(=S)N1C[C@H]1CCCN1C[C@H](Cc1ccccc1)N1C[C@H](Cc2ccc(O)cc2)N(CC2CCCCC2)C1=S,x,x,x,68*
SMILES,FLuc stim CS,PPC-1+TRAIL kill,FLuc inh counter,TRAIL sens C8
CCOCCCNCc1ccc(OC)cc1,1.1,-12,-6,-12
Cc1ccc(-c2cc(C(=O)N3CCOCC3)no2)cc1,x,x,x,69*
CCc1ccc(C(=O)Cn2ncc(Cl)c(Cl)c2=O)cc1,0.9,27,8,97*
CCOc1ccc(NC(=O)Nc2ccccc2SC)cc1,0.5,24,50*,43
CN(C)CCCN(C(=O)c1ccc(S(=O)(=O)N(C)C2CCCCC2)cc1)c1nc2ccc(Br)cc2s1,x,x,x,58*
COc1ccc(OC)c(CCNC(=O)CCCC(=O)n2ncc3cc(C)ccc32)c1,x,x,x,1
CCCCCCCn1ccc(=N)cc1,1.1,5,-6,35
CC(C)(C)OC(=O)[C@H](Cc1ccccc1)NC(=O)c1nc[nH]c1C(=O)N[C@@H](Cc1ccccc1)C(=O)OC(C)(C)C,x,11,x,12
CC1=CC(=O)C(C(C)C)=C/C1=N/OS(=O)(=O)c1ccccc1,x,-1,x,69*
COc1ccc(C(=O)/C=C2\Sc3ccccc3N2C)cc1,0.3,50,71*,43
O=C(CC1SC(=O)N(Cc2cccc3ccccc23)C1=O)Nc1nccs1 (configuration not stated),1.1,-4,-7,53*
CN(C)c1ccc(/C=C/c2ccc3ccccc3[n+]2C)cc1,0.7,40,32,36
C=CCOc1ccc(/C=C/C(=O)OCC(=O)N2CCN(S(=O)(=O)c3ccc(C)cc3C)CC2)cc1,x,x,x,-3
O=C(NCCc1ccccn1)c1ccc(OC(F)F)cc1,0.3,32,65*,37
Cc1cc(C)c2nc(Nc3nc(-c4ccccc4)cc(=O)[nH]3)nc(C)c2c1,x,16,x,14
O=C(Nc1ccc2c(c1)OCCO2)c1cccc(C(=O)Nc2ccc3c(c2)OCCO3)c1,x,x,x,16
CCOC(=O)c1sc(NC(=O)Nc2cccc(Cl)c2)cc1C,0.5,18,46,55*
COc1ccc(OCc2nc3ccccc3[nH]2)cc1,0.3,44,70*,48
N/C(=N\OC(=O)Cc1ccccc1)c1ccccn1,0.9,-12,12,10
CCOC(=O)C1=NOC(CNC(=O)c2ccccc2Cl)C1 (configuration not stated),1,9,-4,4
Nc1ccc(S(=O)C(F)(F)F)cc1 (configuration not stated),1.1,12,-6,-2
Cc1ccc(C(=O)NNC(=O)Cc2ccccc2)cc1,1,-8,-3,13
COc1cccc(C(c2nnnn2Cc2ccco2)N2CCN(Cc3ccccc3)CC2)c1OC (configuration not stated),1,14,-2,-3
CCn1c(-c2ccc(N)cc2)nc2ccccc21,1,-18,1,10
CCc1nc(N=Nc2c(O)[nH]c3ccccc23)c2c3c(sc2n1)CCC3,1.1,10,-8,18
SMILES,FLuc stim CS,PPC-1+TRAIL kill,FLuc inh counter,TRAIL sens C8
Cc1cc(NC(=O)COc2cccnc2[N+](=O)[O-])no1,1,-2,-4,-3
COc1cccc(OCc2nc3ccccc3[nH]2)c1,0.5,27,52*,32
COc1ccc(C(=O)N/C(=C\c2ccco2)C(=O)NCCN2CCOCC2)cc1,x,x,x,-14
O=C(/C(C=Nc1ccc(F)cc1)=C(/O)c1ccco1)C(F)(F)F,0.2,10,79*,15
CC(=O)[C@@]1(O)Cc2c(O)c3c(c(O)c2[C@H](O[C@H]2C[C@H](N)[C@H](O)[C@H](C)O2)C1)C(=O)c1ccccc1C3=O,x,x,x,82*
COC(c1ccccc1)c1nc2ccccc2[nH]c1=O (configuration not stated),x,x,x,-12
O=C(O)CCSc1nnc(-c2ccc3c(c2)OCO3)o1,0.7,11,31,4
CC12CC(NC(=O)N1CCc1ccccc1)c1ccccc1O2 (configuration not stated),1,3,2,-7
COc1ccc2nc3cc(Cl)ccc3c(Nc3ccc(O)c(CN4CCN(C)CC4)c3)c2c1,x,x,x,74*
